In brackets after ≈: the same amount, converted by molar mass. Structures can show the parent of a compound that is named as a salt. One block for each compound: values may come before it. Activity calls are given as the source filed them. No cut-off for these calls is given here.
Legend:
[1] = molecular target: T1, Inosine-5'-monophosphate dehydrogenase 2 (Homo sapiens, UniProt P12268); assay: Inhibition of human IMPDH2 using IMP at 10 uM as substrate in presence of NAD+ after 30 mins relative to control
Method in brief: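 Purchased purified hIMPDH2, 0.15 mU/well, in 100 mM Tris-HCl pH 8.6, 100 mM KCl, 5 mM DTT and 4% v/v DMSO. Started with 0.2 mM IMP plus 0.2 mM NAD+ and run 30 min at 37 °C. NADH read at 340 nm. Screen at 10 µM gave % inhibition.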

[2] = Cytotoxicity against mouse NIH/3T3 cells assessed as cell viability at 10 uM after 48 hrs by MTT assay relative to control; format: cell-based, NIH3T3; conditions: read-out: Activity
Method in brief: (§1)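 NIH-3T3 mouse embryonic fibroblasts grown in DMEM with 10% FBS and penicillin-streptomycin at 37 °C, 5% CO2. Seeded at 10,000 cells/well and dosed after 24 hr, DMSO vehicle, triplicate wells. After 48 hr exposure, MTT (5 mg/mL) added for 4 hr and formazan dissolved in DMSO. Absorbance read at 540/630 nm. Viability expressed as % of control, mean ± SD.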

[3] = tested on: DU-145; assay: Potency index, ratio of mycophenolic acid IC50 to compound IC50 for cytotoxicity against human DU145 cells; format: functional
[4] = Octanol-buffer partition coefficient, log D of the compound at pH 7.4 after 2 hrs by HPLC analysis; format: physicochemical
Method in brief: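 DMSO stock added to pre-saturated 1:1 1-octanol/pH 7.4 buffer and shaken 2 hr at 37 °C, 200 rpm. Phases separated and each quantified by HPLC on a C18 column with isocratic acetonitrile:water 80:20 at 1 mL/min. logD7.4 taken from the octanol-to-buffer concentration ratio.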

[5] = tested on: U-87 MG; assay: Cytotoxicity against human U87MG cells assessed as reduction in cell viability after 48 hrs by MTT assay; format: functional, cell-based, U-87MG ATCC
Method in brief: (§2)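 Cells grown in DMEM with 10% FBS and penicillin-streptomycin at 37 °C, 5% CO2. Seeded at 10,000 (MDA-MB-231), 8,000 (DU145) or 5,000 (U87 MG) cells/well. Treated 24 hr later with 0.01–100 µM, each dilution in triplicate, DMSO vehicle. After 48 hr, MTT (5 mg/mL) for 4 hr, formazan dissolved in DMSO. Absorbance read at 540 nm with 630 nm background. IC50 taken from mean of triplicate readings.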

[6] = Cytotoxicity against mouse NIH/3T3 cells assessed as cell viability at 100 uM after 48 hrs by MTT assay relative to control; format: cell-based, NIH3T3; conditions: read-out: Activity; method in brief: as §1
[7] = tested on: MDA-MB-231; assay: Cytotoxicity against human MDA-MB-231 cells assessed as reduction in cell viability after 48 hrs by MTT assay; format: functional, cell-based; conditions: MDA-MB-231, 48 h; method in brief: as §2
[8] = tested on: DU-145; assay: Cytotoxicity against human DU145 cells assessed as reduction in cell viability after 48 hrs by MTT assay; format: functional, cell-based; conditions: DU-145, 48 h; method in brief: as §2
[9] = molecular target: T1, Inosine-5'-monophosphate dehydrogenase 2; assay: Inhibition of human IMPDH2 using IMP as substrate in presence of NAD+ after 30 mins
Method in brief: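 Purchased purified hIMPDH2, 0.15 mU/well, in 100 mM Tris-HCl pH 8.6, 100 mM KCl, 5 mM DTT and 4% v/v DMSO. Started with 0.2 mM IMP plus 0.2 mM NAD+ and run 30 min at 37 °C. NADH read at 340 nm.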

[10] = Solubility in pH 7.4 sodium phosphate buffer after 2 hrs by HPLC analysis; format: physicochemical; conditions: read-out: -log(solubility) (converted)
Method in brief: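 DMSO stock diluted 1:100 into 50 mM sodium phosphate, pH 7.4, and shaken 2 hr at 37 °C, 200 rpm. Centrifuged 20 min at 4000 rpm; supernatant diluted 1:1 with acetonitrile and filtered. Quantified by C18 HPLC (acetonitrile:water 80:20, isocratic) against a calibration curve of 0.78–100 µM made in 1:1 buffer/acetonitrile.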

[11] = tested on: MDA-MB-231; assay: Potency index, ratio of mycophenolic acid IC50 to compound IC50 for cytotoxicity against human MDA-MB-231 cells; format: functional
[12] = Cytotoxicity against human PBMC assessed as cell viability at 10 uM after 48 hrs by MTT assay relative to control; format: cell-based; conditions: read-out: Activity
[13] = tested on: U-87 MG; assay: Potency index, ratio of mycophenolic acid IC50 to compound IC50 for cytotoxicity against human U87MG cells; format: functional, U-87MG ATCC

inhibition [1]: 23.3%
SMILES: COc1ccc(/C=C/C(=O)c2cccc(OCC(=O)Nc3ccc(OC)c(OC)c3)c2)cc1OC

inhibition [1]: 30.1%
SMILES: COc1ccc(NC(=O)COc2ccc(C(=O)/C=C/c3ccc(Cl)cc3)cc2)cc1OC

inhibition [1]: inactive
SMILES: O=C(COc1ccc(C(=O)/C=C/c2c(F)cccc2F)cc1)NCc1ccc2c(c1)OCO2

inhibition [1]: 33.6%
SMILES: COc1ccc(/C=C/C(=O)c2ccc(OCC(=O)Nc3ccc(OC)c(OC)c3)cc2)cc1

inhibition [1]: 65.5%
SMILES: COc1ccc(/C=C/C(=O)c2ccc(OCC(=O)Nc3ccc4c(c3)COC4=O)cc2)cc1OC

inhibition [1]: 24.5%
SMILES: COc1ccc(NC(=O)COc2ccc(C(=O)/C=C/c3cccs3)cc2)cc1OC

inhibition [1]: 20.6%
SMILES: COc1ccc(NC(=O)COc2ccc(C(=O)/C=C/c3cc(OC)c(OC)c(OC)c3)cc2)cc1OC

inhibition [1]: 28.8%
SMILES: COc1cccc(/C=C/C(=O)c2ccc(OCC(=O)Nc3ccc(OC)c(OC)c3)cc2)c1

logD at 2 h [4]: 2.99
IC50 [9]: 0.36 µM
inhibition [1]: 94.2%
solubility at 2 h [10]: 1.55 µM (≈ 0.696 µg/mL)
SMILES: O=C(COc1ccc(C(=O)/C=C/c2c(F)cccc2F)cc1)Nc1ccc2c(c1)COC2=O
viability at 48 h, 10 µM [2]: 98.5%
Ratio IC50 [13]: 3
IC50 [5]: 3.67 µM
viability at 48 h, 100 µM [6]: 70.2%
IC50 [7]: 2.41 µM
viability at 48 h, 10 µM [12]: 77%
IC50 [8]: 1.9 µM

inhibition [1]: 63.5%
SMILES: CCOc1ccc(/C=C/C(=O)c2ccc(OCC(=O)Nc3ccc(OC)c(OC)c3)cc2)cc1

inhibition [1]: 35.9%
SMILES: COc1ccc(NC(=O)COc2ccc(C(=O)/C=C/c3c(F)cccc3F)cc2)cc1OC

inhibition [1]: 25.7%
SMILES: COc1ccc(NC(=O)COc2ccc(C(=O)/C=C/c3ccccc3Cl)cc2)cc1OC

inhibition [1]: 21.3%
SMILES: COc1ccc(NC(=O)COc2ccc(C(=O)/C=C/c3ccco3)cc2)cc1OC

The next lines start with the compound.

SMILES: CCCCOc1ccc(/C=C/C(=O)c2ccc(OCC(=O)Nc3ccc4c(c3)COC4=O)cc2)cc1
inhibition [1]: 57.7%

SMILES: O=C(COc1ccc(C(=O)/C=C/c2ccccc2Cl)cc1)Nc1ccc2c(c1)COC2=O
inhibition [1]: 59.5%

SMILES: O=C(COc1ccc(C(=O)/C=C/c2ccc(Cl)cc2)cc1)Nc1ccc2c(c1)COC2=O
inhibition [1]: 62.1%

SMILES: O=C(COc1ccc(C(=O)/C=C/c2ccc(OCc3ccc(Cl)cc3)cc2)cc1)Nc1ccc2c(c1)COC2=O
inhibition [1]: 39.1%

SMILES: O=C(COc1cccc(C(=O)/C=C/c2ccccc2)c1)Nc1ccc2c(c1)COC2=O
viability at 48 h, 10 µM [2]: 96.7%
Ratio IC50 [3]: 1.7
logD at 2 h [4]: 2.79
IC50 [5]: 3.97 µM
viability at 48 h, 100 µM [6]: 67.6%
IC50 [7]: 1.1 µM
IC50 [8]: 1.75 µM
IC50 [9]: 0.43 µM
inhibition [1]: 93.7%
solubility at 2 h [10]: 1.55 µM (≈ 0.64 µg/mL)
Ratio IC50 [11]: 4

SMILES: COc1c(C)c2c(c(O)c1C/C=C(\C)CCC(=O)O)C(=O)OC2 [MYCOPHENOLIC ACID]
viability at 48 h, 10 µM [2]: 65.2%
IC50 [5]: 10.7 µM
viability at 48 h, 100 µM [6]: 40.7%
IC50 [7]: 4.38 µM
viability at 48 h, 10 µM [12]: 63%
IC50 [8]: 2.94 µM

SMILES: COc1ccc(/C=C/C(=O)c2ccc(OCC(=O)Nc3ccc4c(c3)COC4=O)cc2)cc1
viability at 48 h, 10 µM [2]: 90.9%
IC50 [5]: 4.9 µM
viability at 48 h, 100 µM [6]: 63.7%
IC50 [7]: 3.03 µM
viability at 48 h, 10 µM [12]: 86%
IC50 [8]: 2.13 µM
IC50 [9]: 0.66 µM
inhibition [1]: 95.6%

SMILES: COc1cccc2c1C(=O)c1c(O)c3c(c(O)c1C2=O)C[C@@](O)(C(=O)CO)C[C@@H]3O[C@H]1C[C@H](N)[C@H](O)[C@H](C)O1 [DOXORUBICIN HYDROCHLORIDE]
viability at 48 h, 10 µM [2]: 15.6%
IC50 [5]: 0.11 µM
viability at 48 h, 100 µM [6]: 6.73%
IC50 [7]: 0.54 µM
IC50 [8]: 0.21 µM

SMILES: COc1cc(/C=C/C(=O)c2ccc(OCC(=O)Nc3ccc4c(c3)COC4=O)cc2)cc(OC)c1OC
IC50 [9]: 7.38 µM
inhibition [1]: 71.3%

SMILES: CCCOc1ccc(/C=C/C(=O)c2ccc(OCC(=O)Nc3ccc4c(c3)COC4=O)cc2)cc1
inhibition [1]: 60.1%

SMILES: COc1ccc(/C=C/C(=O)c2ccc(OCC(=O)NCc3ccc4c(c3)OCO4)cc2)cc1OC
inhibition [1]: inactive

SMILES: O=C(COc1ccc(C(=O)/C=C/c2ccc(OCc3ccc(Cl)cc3Cl)cc2)cc1)Nc1ccc2c(c1)COC2=O
inhibition [1]: 36.7%

SMILES: COc1cc(/C=C/C(=O)c2cccc(OCC(=O)Nc3ccc4c(c3)COC4=O)c2)cc(OC)c1OC
inhibition [1]: 63.7%

SMILES: O=C(COc1ccc(/C=C/C(=O)c2ccc(F)cc2)cc1)Nc1ccc2c(c1)COC2=O
viability at 48 h, 10 µM [2]: 90.3%
IC50 [5]: 6.05 µM
viability at 48 h, 100 µM [6]: 80.2%
IC50 [7]: 5.42 µM
IC50 [8]: 6.88 µM
IC50 [9]: 0.57 µM
inhibition [1]: 87.9%

SMILES: COc1cccc(/C=C/C(=O)c2ccc(OCC(=O)Nc3ccc4c(c3)COC4=O)cc2)c1
viability at 48 h, 10 µM [2]: 87.1%
IC50 [5]: 5.75 µM
viability at 48 h, 100 µM [6]: 62.6%
IC50 [7]: 3.42 µM
IC50 [8]: 2.55 µM
IC50 [9]: 0.36 µM
inhibition [1]: 91.5%

SMILES: O=C(COc1ccc(C(=O)/C=C/c2ccco2)cc1)Nc1ccc2c(c1)COC2=O
inhibition [1]: 57.3%

SMILES: O=C(COc1ccc(C(=O)/C=C/c2ccc(OCc3ccccc3)cc2)cc1)Nc1ccc2c(c1)COC2=O
inhibition [1]: 52.2%

SMILES: O=C(COc1ccc(C(=O)/C=C/c2ccc([N+](=O)[O-])cc2)cc1)Nc1ccc2c(c1)COC2=O
inhibition [1]: 63.2%

SMILES: COc1ccc(/C=C/C(=O)c2cccc(OCC(=O)Nc3ccc4c(c3)COC4=O)c2)cc1OC
inhibition [1]: 57%

SMILES: O=C(COc1ccc(C(=O)/C=C/c2cccs2)cc1)Nc1ccc2c(c1)COC2=O
IC50 [9]: 4.54 µM
inhibition [1]: 76.3%

SMILES: COc1cc(/C=C/C(=O)c2ccc(OCC(=O)NCc3ccc4c(c3)OCO4)cc2)cc(OC)c1OC
inhibition [1]: inactive

SMILES: CCOc1ccc(/C=C/C(=O)c2ccc(OCC(=O)NCc3ccc4c(c3)OCO4)cc2)cc1
inhibition [1]: inactive

SMILES: O=C(COc1ccc(C(=O)/C=C/c2ccccc2)cc1)Nc1ccc2c(c1)COC2=O
IC50 [9]: 0.79 µM
inhibition [1]: 79.1%

SMILES: CCOc1ccc(/C=C/C(=O)c2ccc(OCC(=O)Nc3ccc4c(c3)COC4=O)cc2)cc1
inhibition [1]: 65.5%

SMILES: COc1ccc(/C=C/C(=O)c2ccc(OCC(=O)NCc3ccc4c(c3)OCO4)cc2)cc1
inhibition [1]: inactive

SMILES: COc1cc(C(=O)/C=C/c2cc(OC)c(OC)c(OC)c2)ccc1OCC(=O)Nc1ccc2c(c1)COC2=O
inhibition [1]: 19.9%
